# ChEMBL document CHEMBL1144480, “Study on the substituents' effects of a series of synthetic chalcones against the yeast Candida albicans” (2007)
# Activity calls are given as the source filed them. The rule behind the calls is not given here.
# Legend:
# Candida albicans [1] = test: Growth inhibition of Candida albicans Berhaut 62I by agar cup method; type: functional
# Summary of the method: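 Each well received 100 µl of sample dissolved in 96% EtOH. Pre-diffusion at 4 °C for 2 h, then 37 °C for 48 h. Read-out was inhibitory zone diameter, with ≥15 mm initially counted as active. Pure solvent served as control.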
# Candida albicans [2] = test: Antifungal activity against Candida albicans Berhaut 62I in meat-pepton broth; type: functional
# Summary of the method: (§1)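 Serial dilutions of each chalcone in meat-pepton broth in tubes; inoculum 10⁵ cells/ml; 37 °C, 24 h. MIC taken as the lowest dilution with no visible growth against inoculated drug-free broth. Tubes without visible growth streaked onto meat-pepton agar, 37 °C, 24 h, and checked for growth.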
# Candida albicans [3] = test: Antifungal activity against Candida albicans Berhaut 62I after 24 hrs; type: functional; summary of the method: as §1
# Candida albicans [4] = test: Antifungal activity against Candida albicans Berhaut 62I at 2000 ug/ml; type: functional, organism-based
# [5] = Candida albicans, Berhaut 62I, read-out: MIC
Compound,inhibition zone (IZ) (Candida albicans [1]),MIC (Candida albicans [2]; [5]),MIC (Candida albicans [3]),MIC (Candida albicans [2]),Activity (Candida albicans [4])
"O=C(/C=C/c1ccc(Cl)cc1)c1ccc(Cl)cc1 [4',4-DICHLOROCHALCONE]",0 mm,500 µg/mL,500 µg/mL,–,–
COc1cc(C(=O)/C=C/c2ccc(C)cc2)cc(OC)c1OC,0 mm,500 µg/mL,500 µg/mL,–,–
COc1cccc(/C=C/C(=O)c2ccc(Cl)cc2)c1O,0 mm,500 µg/mL,500 µg/mL,–,–
O=C(/C=C/c1ccc([N+](=O)[O-])cc1)c1ccccc1,17 mm,250 µg/mL,250 µg/mL,–,–
O=C(/C=C/c1ccc(O)cc1)c1ccc(Cl)cc1,21 mm,62.5 µg/mL,62.5 µg/mL,–,–
O=C(/C=C/c1ccccc1O)c1ccc(Cl)cc1,16 mm,62.5 µg/mL,62.5 µg/mL,–,–
O=C(/C=C/c1cccc(O)c1)c1ccccc1 [3-HYDROXY CHALCONE],17 mm,250 µg/mL,250 µg/mL,–,–
O=C(/C=C/c1ccc([N+](=O)[O-])cc1)c1ccc(Cl)cc1,15 mm,250 µg/mL,250 µg/mL,–,–
CC(=O)Nc1ccc(/C=C/C(=O)c2ccccc2)cc1,0 mm,500 µg/mL,500 µg/mL,–,–
O=C(/C=C/c1cccc(O)c1)c1ccc(Cl)cc1,20 mm,125 µg/mL,125 µg/mL,–,–
Cc1ccc(/C=C/C(=O)c2ccc(Cl)cc2)cc1,0 mm,500 µg/mL,500 µg/mL,–,–
N#Cc1ccc(/C=C/C(=O)c2ccccc2)cc1,17 mm,250 µg/mL,250 µg/mL,–,–
COc1ccc(/C=C/C(=O)c2ccc(Cl)cc2)cc1OC,0 mm,62.5 µg/mL,500 µg/mL,62.5 µg/mL,–
Cc1ccc(/C=C/C(=O)c2ccccc2)cc1,0 mm,500 µg/mL,500 µg/mL,–,–
O=C(/C=C/C=C/c1ccccc1)/C=C/C=C/c1ccccc1,–,–,–,–,inactive
COc1cccc(/C=C/C(=O)c2ccc(Cl)cc2)c1,15 mm,62.5 µg/mL,500 µg/mL,–,–
O=C(/C=C/c1ccc(O)c(O)c1)c1ccc(Cl)cc1,14 mm,62.5 µg/mL,62.5 µg/mL,–,–
O=C(/C=C/c1ccccc1)c1ccccc1 [CHALCONE],30 mm,125 µg/mL,125 µg/mL,–,–
COc1cc(C(=O)/C=C/c2ccc(Cl)cc2)cc(OC)c1OC,0 mm,500 µg/mL,500 µg/mL,–,–
CN(C)c1ccc(/C=C/C(=O)c2ccc(Cl)cc2)cc1,0 mm,500 µg/mL,500 µg/mL,–,–
O=C(/C=C/c1ccc(O)c(O)c1)c1ccccc1,15 mm,62.5 µg/mL,62.5 µg/mL,–,–
COc1ccc(/C=C/C(=O)c2ccc(Cl)cc2)cc1,0 mm,500 µg/mL,500 µg/mL,–,–
COc1cc(C(=O)/C=C/c2ccc(N(C)C)cc2)cc(OC)c1OC,0 mm,500 µg/mL,500 µg/mL,–,–

Compound,inhibition zone (IZ) (Candida albicans [1]),MIC (Candida albicans [2]; [5]),MIC (Candida albicans [3]),MIC (Candida albicans [2]),Activity (Candida albicans [4])
N#Cc1ccc(/C=C/C(=O)c2ccc(Cl)cc2)cc1,23 mm,250 µg/mL,250 µg/mL,–,–
O=C(/C=C/c1ccccc1O)c1ccccc1,21 mm,31.2 µg/mL,31.2 µg/mL,–,–
COc1cccc(/C=C/C(=O)c2ccccc2)c1O,12 mm,62.5 µg/mL,62.5 µg/mL,–,–
O=C(/C=C/C=C/c1ccccc1)c1ccccc1,–,–,–,–,inactive
COc1cc(/C=C/C(=O)c2ccc(Cl)cc2)cc(OC)c1O,15 mm,62.5 µg/mL,125 µg/mL,–,–
O=C(/C=C/c1ccccc1)c1ccc(Cl)cc1,0 mm,500 µg/mL,500 µg/mL,–,–
COc1ccc(/C=C/C(=O)c2ccccc2)cc1O,0 mm,500 µg/mL,500 µg/mL,–,–
COc1ccc(/C=C/C(=O)c2ccccc2)cc1 [4-METHOXY CHALCONE],0 mm,500 µg/mL,500 µg/mL,–,–
O=C(/C=C/c1ccc(O)cc1)c1ccccc1 [4-HYDROXYCHALCONE],15 mm,62.5 µg/mL,62.5 µg/mL,–,–
O=C(/C=C/c1ccc2c(c1)OCO2)c1ccc(Cl)cc1,0 mm,62.5 µg/mL,500 µg/mL,–,–
COc1cc(C(=O)/C=C/c2ccccc2)cc(OC)c1OC,0 mm,500 µg/mL,500 µg/mL,–,–
COc1ccc(/C=C/C(=O)c2ccc(Cl)cc2)cc1O,0 mm,500 µg/mL,500 µg/mL,–,–
COc1cc(C(=O)/C=C/c2ccc(C#N)cc2)cc(OC)c1OC,0 mm,500 µg/mL,500 µg/mL,–,–
COc1cc(/C=C/C(=O)c2ccc(Cl)cc2)cc(OC)c1OC,0 mm,62.5 µg/mL,500 µg/mL,–,–
COc1ccc(/C=C/C(=O)c2cc(OC)c(OC)c(OC)c2)cc1,0 mm,500 µg/mL,500 µg/mL,–,–
CC(=O)Nc1ccc(/C=C/C(=O)c2ccc(Cl)cc2)cc1,0 mm,500 µg/mL,500 µg/mL,–,–
O=C(/C=C/c1ccccc1)/C=C/c1ccccc1,–,–,–,–,inactive
CN(C)c1ccc(/C=C/C(=O)c2ccccc2)cc1,0 mm,500 µg/mL,500 µg/mL,–,–
COc1cccc(/C=C/C(=O)c2cc(OC)c(OC)c(OC)c2)c1,–,62.5 µg/mL,–,–,–
O=C(/C=C/c1ccc2c(c1)OCO2)c1ccccc1,–,62.5 µg/mL,–,–,–
COc1cc(C(=O)/C=C/c2ccc(NC(C)=O)cc2)cc(OC)c1OC,0 mm,500 µg/mL,500 µg/mL,–,–
COc1cc(/C=C/C(=O)c2ccc(Cl)cc2)ccc1O,19 mm,62.5 µg/mL,250 µg/mL,–,–
O=C(/C=C/c1ccc(Cl)cc1)c1ccccc1 [4-CHLORO CHALCONE],0 mm,500 µg/mL,500 µg/mL,–,–
